According to PMC2711989 (Cancer research, 2009):
Like-named read-outs stand apart in the source and are kept apart here.

Legend:
[1] = test system: BxPC-3 tumor; test: MicroPET imaging of the BxPC-3 xenograft model; type: in vivo, mice; conditions: for SUVmax in BxPC-3 tumor: mean ± SD, n = 3 animals
[2] = test system: BxPC-3 xenograft; test: Biodistribution in the BxPC-3 xenograft model; type: in vivo, mice
Method in brief: (§1)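 Male athymic nude mice (nu/nu) received 1.5 × 10^6 BxPC-3 cells s.c. in the left shoulder region, in 1:1 serum-free DMEM/MatriGel. Studies began at a tumor diameter of ∼0.5 cm. Radiotracers (∼15 to 30 μCi) were given in saline/PBS, n = 3 per time point. Tumor and tissue radioactivity was expressed as decay-corrected %ID/g, mean ± SD. Significance was tested by two-tailed Student's t-test.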

[3] = Biodistribution in the BxPC-3 xenograft model; type: in vivo, mice; conditions: male, athymic nude (nu/nu), mouse, BxPC-3 tumor, iv, total radioactivity
Method in brief: as §1

[4] = test system: DX3puroβ6 (αvβ6-positive) and DX3puro (αvβ6-negative) xenografts; test: Biodistribution in the DX3puro/DX3puroβ6 xenograft model; type: in vivo, mice
Method in brief: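 Each male athymic nude mouse (nu/nu) carried both xenografts: 3 × 10^6 DX3puroβ6 (αvβ6-transduced) and 3 × 10^6 DX3puro (control) melanoma cells in serum-free DMEM, injected s.c. on opposite shoulder flanks. Studies began at a tumor diameter of ∼0.5 cm. Radiotracers (∼15 to 30 μCi) were given in saline/PBS, n = 3 per time point. Uptake was expressed as decay-corrected %ID/g, mean ± SD.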

[5] = test system: DX3puroβ6 cell line; test: Radiotracer cell binding and internalization, DX3puroβ6 cells; type: cell-based, human; conditions: DX3puroβ6, 1 hour, acidic wash buffer pH 2.5, 4°C
Method in brief: (§2)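 3.75 × 10^6 cells were incubated with 0.2 μCi radiotracer in serum-free medium, pH 7.2, over a time course or for 1 h, n = 4 per cell line per time point. Bound fraction was γ-counted as cell pellet vs supernatant. Acid wash (0.2 mol/L sodium acetate, 0.5 mol/L NaCl, pH 2.5, 4°C) then released surface activity; internalized fraction was pellet vs released activity.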

[6] = test system: DX3puroβ6 (αvβ6-positive) and DX3puro (αvβ6-negative) xenografts; conditions: previously seen, cited from earlier work
[7] = test system: BxPC-3 cell line; test: Radiotracer cell binding and internalization, BxPC-3 cells; type: cell-based, human; conditions: BxPC-3, 1 hour, acidic wash buffer pH 2.5, 4°C
Method in brief: as §2

CC(C)C[C@H](NC(=O)[C@H](CC(=O)O)NC(=O)CNC(=O)[C@H](CCCNC(=N)N)NC(=O)[C@H](CC(C)C)NC(=O)[C@H](CC(N)=O)NC(=O)[C@@H]1CCCN1C(=O)[C@@H](NC(=O)[C@H](C)NC(=O)[C@H](CC(N)=O)NC(=O)CCOCCOCCOCCOCCOCCOCCOCCOCCOCCOCCOCCOCCOCCOCCOCCOCCOCCOCCOCCOCCOCCOCCOCCOCCOCCOCCOCCOCCNC(=O)CCOCCOCCOCCOCCOCCOCCOCCOCCOCCOCCOCCOCCOCCOCCOCCOCCOCCOCCOCCOCCOCCOCCOCCOCCOCCOCCOCCOCCNC(=O)c1ccc(F)cc1)C(C)C)C(=O)N[C@@H](CCC(N)=O)C(=O)N[C@H](C(=O)N[C@@H](CC(C)C)C(=O)N[C@@H](C)C(=O)N[C@@H](CCC(N)=O)C(=O)N[C@@H](CCCCN)C(=O)N[C@H](C(=O)N[C@@H](C)C(=O)N[C@@H](CCCNC(=N)N)C(=O)N[C@H](C(N)=O)[C@@H](C)O)C(C)C)C(C)C [[^18F]FBA-(PEG28)2-A20FMDV2]
SUVmax in BxPC-3 tumor ([1]; 15min): 0.99 ± 0.18
SUVmax in BxPC-3 tumor ([1]; 1 h p.i.): 0.79 ± 0.24
SUVmax in BxPC-3 tumor ([1]; 4 h): 0.59 ± 0.20
BxPC-3/blood ratio ([2]; 1 h): 9.0 :1
BxPC-3/muscle ratio ([2]; 1 h): 4.1 :1
BxPC-3/pancreas ratio ([2]; 1 h): 5.6 :1
BxPC-3/blood ratio ([2]; 4 h): 150 :1
BxPC-3/muscle ratio ([2]; 4 h): 4.4 :1
BxPC-3/pancreas ratio ([2]; 4 h): 4.4 :1
tissue uptake at 1 h [3]: 1.57 ± 0.25 %ID/g
tissue uptake at 4 h [3]: 2.08 ± 0.37 %ID/g
maximal αvβ6-positive/-negative xenograft uptake ratio [4]: 9.2 :1

CC(C)C[C@H](NC(=O)[C@H](CC(=O)O)NC(=O)CNC(=O)[C@H](CCCNC(=N)N)NC(=O)[C@H](CC(C)C)NC(=O)[C@H](CC(N)=O)NC(=O)[C@@H]1CCCN1C(=O)[C@@H](NC(=O)[C@H](C)NC(=O)[C@H](CC(N)=O)NC(=O)c1ccc(F)cc1)C(C)C)C(=O)N[C@@H](CCC(N)=O)C(=O)N[C@H](C(=O)N[C@@H](CC(C)C)C(=O)N[C@@H](C)C(=O)N[C@@H](CCC(N)=O)C(=O)N[C@@H](CCCCN)C(=O)N[C@H](C(=O)N[C@@H](C)C(=O)N[C@@H](CCCNC(=N)N)C(=O)N[C@H](C(N)=O)[C@@H](C)O)C(C)C)C(C)C [[^18F]FBA-A20FMDV2, 4-[^18F]fluorobenzoyl A20FMDV2]
SUVmax in BxPC-3 tumor ([1]; 15min): 0.50 ± 0.22
SUVmax in BxPC-3 tumor ([1]; 1 h p.i.): 0.22 ± 0.11
SUVmax in BxPC-3 tumor ([1]; 4 h): < 0.05
fraction of bound radioactivity internalized [5]: less than half
uptake in αvβ6-positive DX3puroβ6 tumor ([6]; 1 h p.i.): 0.66 ± 0.09 % ID/g
uptake in αvβ6-positive DX3puroβ6 tumor ([6]; 4 h p.i.): 0.06 ± 0.00 % ID/g
BxPC-3/blood ratio ([2]; 1 h): 3.3 :1
BxPC-3/muscle ratio ([2]; 1 h): 1.3 :1
BxPC-3/blood ratio ([2]; 4 h): 7.0 :1
BxPC-3/muscle ratio ([2]; 4 h): 2.5 :1
BxPC-3/pancreas ratio ([2]; 4 h): 9.5 :1
tissue uptake at 1 h [3]: 0.69 ± 0.19 %ID/g
tissue uptake at 4 h [3]: 0.12 ± 0.03 %ID/g
fraction of bound radioactivity internalized [7]: less than half

O=C[C@H]([18F])[C@@H](O)[C@H](O)[C@H](O)CO [[^18F]FDG, 2-[^18F]fluoro-2-deoxy-D-glucose, reference compound]
SUVmax in BxPC-3 tumor ([1]; 1 h p.i.): 0.62 ± 0.13
detection of BxPC-3 tumors by PET ([1]; BxPC-3 xenograft bearing mice): failed in all animals to detect the BxPC-3 tumors
